Reference: ChEMBL document CHEMBL1821706, “Unprecedented citrinin trimer tricitinol B functions as a novel topoisomerase IIα inhibitor” (J Med Chem, 2011)
Active and inactive are the calls of the source. No cut-off for these calls is given here.

Assays:
HL-60 [1] = assay: Induction of DNA damage in human HL60 cells assessed as increased histone H2AX expression at 20 uM agarose gel electrophoresis; format: functional, cell-based; conditions: TDE = time-dependent effect
HMEC [2] = assay: Selectivity ratio of IC50 for human HMEC cells to IC50 for MKN45 cells
[3] = molecular target: DNA topoisomerase 2-alpha (Homo sapiens) (UniProt P11388); assay: Induction of human topoisomerase 2alpha-mediated poststrand-passage DNA cleavage after 6 mins by agarose gel electrophoresis
Chain of DNA topoisomerase 2-alpha (Homo sapiens) (P11388 whole entry): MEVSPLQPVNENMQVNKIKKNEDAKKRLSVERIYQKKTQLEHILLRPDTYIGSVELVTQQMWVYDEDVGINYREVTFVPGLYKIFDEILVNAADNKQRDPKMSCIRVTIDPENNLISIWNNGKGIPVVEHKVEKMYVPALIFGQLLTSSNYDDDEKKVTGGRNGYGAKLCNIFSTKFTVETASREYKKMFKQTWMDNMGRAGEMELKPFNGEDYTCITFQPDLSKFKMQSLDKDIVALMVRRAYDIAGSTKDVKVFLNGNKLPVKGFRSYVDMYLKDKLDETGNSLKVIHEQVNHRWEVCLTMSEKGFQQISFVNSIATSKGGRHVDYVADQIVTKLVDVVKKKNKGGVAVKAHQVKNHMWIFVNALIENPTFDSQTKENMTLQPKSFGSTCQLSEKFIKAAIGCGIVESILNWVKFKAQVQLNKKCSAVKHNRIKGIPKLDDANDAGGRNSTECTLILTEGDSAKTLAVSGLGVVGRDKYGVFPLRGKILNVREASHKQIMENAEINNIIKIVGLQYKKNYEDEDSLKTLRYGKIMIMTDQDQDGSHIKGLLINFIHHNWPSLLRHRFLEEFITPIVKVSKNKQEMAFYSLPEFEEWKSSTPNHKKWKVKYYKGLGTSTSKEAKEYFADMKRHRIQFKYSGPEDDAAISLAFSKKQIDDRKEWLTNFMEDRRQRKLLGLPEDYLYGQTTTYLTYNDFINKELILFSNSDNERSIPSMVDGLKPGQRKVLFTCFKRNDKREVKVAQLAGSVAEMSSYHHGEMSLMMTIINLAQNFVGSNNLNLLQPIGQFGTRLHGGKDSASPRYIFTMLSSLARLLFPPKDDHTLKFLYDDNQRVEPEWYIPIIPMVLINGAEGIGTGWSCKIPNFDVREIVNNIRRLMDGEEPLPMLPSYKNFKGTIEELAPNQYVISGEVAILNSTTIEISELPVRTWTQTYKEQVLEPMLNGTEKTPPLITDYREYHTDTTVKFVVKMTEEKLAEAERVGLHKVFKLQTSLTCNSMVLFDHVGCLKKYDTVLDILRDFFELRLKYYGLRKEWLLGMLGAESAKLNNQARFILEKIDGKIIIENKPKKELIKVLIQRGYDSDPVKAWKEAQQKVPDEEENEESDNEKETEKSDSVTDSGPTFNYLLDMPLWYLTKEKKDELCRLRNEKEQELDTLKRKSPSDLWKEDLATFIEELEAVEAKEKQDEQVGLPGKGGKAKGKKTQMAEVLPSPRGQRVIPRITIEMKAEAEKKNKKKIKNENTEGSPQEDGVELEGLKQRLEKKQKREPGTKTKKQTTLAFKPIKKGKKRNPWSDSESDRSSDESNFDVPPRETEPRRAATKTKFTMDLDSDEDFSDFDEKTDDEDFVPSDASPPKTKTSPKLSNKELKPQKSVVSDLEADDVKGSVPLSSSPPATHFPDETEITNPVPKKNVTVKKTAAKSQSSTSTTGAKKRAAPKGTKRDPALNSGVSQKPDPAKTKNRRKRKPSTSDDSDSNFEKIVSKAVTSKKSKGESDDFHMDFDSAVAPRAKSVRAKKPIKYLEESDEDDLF
How it was run: (§1)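 Supercoiled pBR322 (0.25 μg) was incubated with 6 units of topo II in cleavage buffer containing 5 mM MgCl2 at 37 °C for 6 min; the post-strand-passage reactions also received 1 mM APPNHP. Reactions were stopped with SDS and proteinase K, digested at 50 °C for 30 min, heated to 70 °C, and run on 1% agarose gels.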

HMEC [4] = assay: Selectivity ratio of IC50 for human HMEC cells to IC50 for HCT116 cells
[5] = molecular target: DNA topoisomerase 2-alpha (Homo sapiens) (UniProt P11388); assay: Inhibition of human topoisomerase 2alpha-mediated unwinding of linearized pBR322 assessed as DNA intercalation at 2 to 50 uM
How it was run: (§2)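 Unwinding (intercalation) test: EcoRI-linearized pBR322 (0.1 μg) incubated with compound and 2 units T4 DNA ligase in ligase buffer at 22 °C for 30 min. Stopped at 60 °C for 10 min, compound removed by phenol extraction, ligation products resolved on agarose gel.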

KB [6] = assay: Cytotoxicity against vincristine-resistant human KB cells over expressing P-glycoprotein after 72 hrs by SRB assay; format: functional, cell-based
How it was run: (§3)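 Adherent human tumour lines were seeded and exposed in triplicate to graded compound concentrations at 37 °C for 72 h. Growth was read by sulforhodamine B staining. IC50 (50% growth inhibition) was obtained by the Logit method from at least three independent experiments and reported as mean ± SD.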

MCF7 [7] = assay: Selectivity ratio of IC50 for human HMEC cells to IC50 for MCF7 cells
HL-60 [8] = assay: Cytotoxicity against human HL60 cells after 72 hrs by MTT assay; format: functional, cell-based; conditions: HL-60, 72 h
How it was run: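 Cells were treated in triplicate with graded concentrations for 72 h at 37 °C and read by MTT. IC50 is the concentration giving 50% growth inhibition, derived by the Logit method from at least three independent experiments and given as mean ± SD.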

HL-60 [9] = assay: Induction of apoptosis in human HL60 cells assessed as activation of caspase 9 at 10 uM after 24 hrs by Western blotting preincubated for 2 hrs with 20 uM caspase 9 inhibitor Z-LEHD-FMK; format: functional, cell-based
How it was run: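 HL60 cells were pretreated with 20 μM Z-IETD-FMK, Z-LEHD-FMK or Z-VAD-FMK, then cultured with 10 μM compound for 24 h. Cleaved PARP and caspases were probed by Western blot. Three independent experiments were run.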

HMEC [10] = assay: Selectivity ratio of IC50 for human HMEC cells to IC50 for A431 cells
HL-60 [11] = assay: Induction of apoptosis in human HL60 cells assessed as DNA ladder formation after 24 hrs using Annexin-V/PI double-staining by flow cytometric analysis; format: functional, cell-based
How it was run: (§4)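 HL60 cells were treated with 2.5, 5.0, 7.5 or 10.0 μM for 24 h for DNA ladder analysis, representative of three experiments. Apoptotic fractions were measured after 2.5–10 μM for 24 h, or 10 μM over a time course, by Annexin/PI staining and flow cytometry (early plus late apoptotic cells), as mean ± SD of three experiments.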

HL-60 [12] = assay: Induction of apoptosis in human HL60 cells assessed as DNA ladder formation at 2.5 to 10 uM using Annexin-V/PI double-staining by flow cytometric analysis; format: functional, cell-based; conditions: TDE = time-dependent effect; how it was run: as §4
A-431 = assay: Cytotoxicity against human A431 cells after 72 hrs by SRB assay; format: functional, cell-based; conditions: A-431, 72 h, pooled result: one value given for 15 cell lines, strains, targets or settings; how it was run: as §3
HMEC [13] = assay: Selectivity ratio of IC50 for human HMEC cells to IC50 for Bel7402 cells
HMEC [14] = assay: Selectivity ratio of IC50 for human HMEC cells to IC50 for 786-O cells
MCF7 [15] = assay: Cytotoxicity against adriyamycin-resistant human MCF7 cells over expressing P-glycoprotein after 72 hrs by SRB assay; format: functional, cell-based; conditions: MCF7, 72 h; how it was run: as §3
[16] = molecular target: DNA topoisomerase 2-alpha (Homo sapiens) (UniProt P11388); assay: Induction of human topoisomerase 2alpha-mediated prestrand-passage DNA cleavage after 6 mins by agarose gel electrophoresis; how it was run: as §1
[17] = molecular target: DNA topoisomerase 2-alpha (Homo sapiens) (UniProt P11388); assay: Inhibition of human topoisomerase 2alpha-mediated decatenation of kDNA after 30 mins by agarose gel electrophoresis in presence of ATP
How it was run: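 Decatenation of 0.25 μg kDNA by 0.75 unit topo IIα at 37 °C for 30 min. Stopped with SDS. Run on 1% agarose in TAE at 4 V/cm for 2 h and stained with ethidium bromide.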

HMEC [18] = assay: Selectivity ratio of IC50 for human HMEC cells to IC50 for KB cells
[19] = molecular target: DNA topoisomerase 2-alpha (Homo sapiens) (UniProt P11388); assay: Inhibition of human topoisomerase 2alpha-mediated unwinding of linearized pBR322 assessed as DNA intercalation at 8 to 200 uM; how it was run: as §2
MDA-MB-468 = assay: Selectivity ratio of IC50 for human HMEC cells to IC50 for MDA-MB-468 cells
HCT-116 = assay: Induction of apoptosis in human HCT116 cells assessed as accumulation at S phase at 5 uM after 24 hrs using PI staining based flow cytometric analysis (reference value: 27%)
HMEC [20] = assay: Selectivity ratio of IC50 for human HMEC cells to IC50 for SGC7901 cells
MCF7 [21] = assay: Drug resistance index, ratio of IC50 for adriyamycin-resistant human MCF7 cells to IC50 for human MCF7 cells; format: functional
KB [22] = assay: Cytotoxicity against human KB cells after 72 hrs by SRB assay; format: functional, cell-based; how it was run: as §3

COC1O[C@H](C)[C@@H](C)c2c(C)c3c(c(O)c21)[C@@H]1O[C@H](C)[C@@H](C)c2c(C)c(O)c([C@H]4O[C@H](C)[C@@H](C)c5c(C)c(O)cc(O)c54)c(c21)O3 (stereo not given in full) [TRICITRINOL B]
Activity (HL-60 [1]): tde
Ratio IC50 (HMEC [2]): 2
Activity [3]: Dose-dependent effect
Ratio IC50 (HMEC [4]): 2
inhibition [5]: Active
IC50 (KB [6]): 4.6 µM
Ratio IC50 (MCF7 [7]): 2
IC50 (HL-60 [8]): 3.2 µM
Activity (HL-60 [9]): Active
Ratio IC50 (HMEC [10]): 2
Activity (HL-60 [11]): Dose-dependent effect
Activity (HL-60 [12]): tde
IC50 (A-431): 4.83 µM
Ratio IC50 (HMEC [13]): 2
Ratio IC50 (HMEC [14]): 2
IC50 (MCF7 [15]): 7.41 µM
Activity [16]: Dose-dependent effect
inhibition [17]: Dose-dependent effect
Ratio IC50 (HMEC [18]): 2
inhibition [19]: Active
Ratio IC50 (MDA-MB-468): 2
Activity (HCT-116): 20.42%
Ratio IC50 (HMEC [20]): 2
Ratio IC50 (MCF7 [21]): 1.28
IC50 (KB [22]): 3.87 µM
